Paper PMC5766413 (European journal of pharmacology, 2017)
Like-named read-outs stand apart in the source and are kept apart here.

Experiments:
NK1 receptor [1] = conditions: dogs; ref unpublished observations; cited from earlier work
NK1 receptor [2] = conditions: minipigs; ref unpublished observations; cited from earlier work
NK1 receptor [3] = conditions: monkeys; ref unpublished observations; cited from earlier work
[4] = tested on: bladder of anesthetized, acutely spinalized rats; format: in vivo, rat
Procedure, shortened: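 Acutely spinalized (T9–T10, ≥60 min earlier), urethane-anesthetized female rats. Capacity was taken as the mean of three saline fills (0.04–0.1 ml/min, urethra open) until leak. Meatus then clamped, bladder held at 70% capacity; vehicle and ascending IV or SC doses ≥20 min apart. Contraction defined as ≥5 mmHg above baseline within 5 min; onset, time to peak, 30-min AUC and response duration; mean + S.D.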

[5] = tested on: colorectum of anesthetized, acutely spinalized rats; test: Colorectal manometry with balloon catheter; format: in vivo, rat
Procedure, shortened: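 Urethane-anesthetized (1.2–1.4 g/kg SC) female rats, cord cut at T9–T10 ≥60 min before dosing, 37°C. Rectal balloon catheter was inflated in 0.1–0.2 ml saline steps to a steady 15–20 mmHg (0.3–0.7 ml total). Vehicle, then ascending SC doses in saline, 20–45 min apart. Pressure AUC over 0–5 min per dose; duration of raised activity noted; mean + S.D., ANOVA with Dunnett's test.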

[6] = tested on: blood pressure of anesthetized, acutely spinalized rats; test: Blood pressure; format: in vivo, rat; conditions: up to 30 μg/kg IV and 300 μg/kg SC
Procedure, shortened: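 Female rats were anesthetized with urethane (1.2–1.4 g/kg SC) and kept at 37°C, with the spinal cord transected at T9–T10 at least 60 min before dosing. Test compound was given in 0.9% saline IV (200 μl plus 300 μl saline flush) or SC, vehicle first. Blood pressure was recorded continuously via the carotid artery, with heart rate derived off line from that signal. Values are change from the pre-dose baseline; one-way ANOVA.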

[7] = tested on: anesthetized, acutely spinalized rats; test: Other pharmacodynamic observations; format: in vivo, rat
Procedure, shortened: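 In urethane-anesthetized female rats with T9–T10 cord transection ≥60 min before dosing, vehicle then ascending IV, SC or IM doses of test compound in 0.9% saline were given. Changes in skin color (ear and paw flushing), salivation and lacrimation were recorded when present; respiration was watched visually for obvious changes.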

NK2 over NK1 receptors = conditions: ref Rupniak et al, unpublished results; cited from earlier work
[8] = tested on: human detrusor muscle strips; conditions: relative to KCL; ref Palea et al, 1996; cited from earlier work
[9] = tested on: blood pressure of guinea pigs; conditions: intra-arterial, ref Beattie et al, 1993; cited from earlier work

Row | Molecule | Effect on transient hypotension after IV injection of NKA and LMN-NKA (NK1 receptor [1]) | Effect on transient hypotension after IV injection of NKA and LMN-NKA (NK1 receptor [2]) | Effect on transient hypotension after IV injection of NKA and LMN-NKA (NK1 receptor [3]) | Duration of the bladder pressure response ([4]; 1 μg/kg IV, N=3, mean ± S.D.) [min] | Duration of the bladder pressure response ([4]; 300 μg/kg SC, N=4 for GR 64349, N=11 for LMN-NKA, mean ± S.D.) [min] | Onset of the increase in bladder pressure ([4]; 0.01–10 μg/kg IV and 1–300 μg/kg SC) [min] | Duration of action on colorectal pressure ([5]; SC 100 and 300 μg/kg) [min] | Increase in colorectal pressure ([5]; SC, highest doses tested were 100 and 300 μg/kg) | Blood pressure effect [6] | Respiration (visual observation, words) ([7]; LMN-NKA up to 300 μg/kg SC or IM, NKA and GR 64349 at the doses tested) | Flushing ([7]; NKA at similar, GR 64349 at higher doses compared to LMN-NKA) | Selectivity for NK2 over NK1 receptors (NK2 over NK1 receptors) [fold] | Maximal contraction of detrusor muscle strips [8] | Blood pressure effect [9]
1 | COc1ccccc1CN[C@H]1CCCN[C@H]1c1ccccc1 [CP-99,994] | blocked | blocked | blocked | – | – | – | – | – | – | – | – | – | – | –
2 | [Lys^3,Gly^8-R-gamma-lactam-Leu^9]-NKA(3–10) [GR 64349] | – | – | – | 1.5 ± 0.07 | 23.9 ± 12.22 | < 1 | 20 to 25 | only at the highest doses tested | No significant blood pressure changes | No obvious changes in respiration | transient flushing of the ears and paws | > 250 | equivalent to maximal KCL-induced contractions | transient drop in blood pressure
3 | spantide I | blocked | blocked | blocked | – | – | – | – | – | – | – | – | – | – | –
